Screening data: PubChem BioAssay, PCMD
Yeast eIF2B = GCN4-lacZ reporter reduction in eIF2B-epsilon mutant yeast, primary screen, S. cerevisiae, eIF2B-epsilon R284H, Beta-Glo luminescence; AID 688, 2007; inhibition, % at 25 µM (by protocol); hit rate 0.91% among 27,000;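 active = mutant luminescence inhibited past about 50% while wild type luminescence and mutant growth stay under set limits, limit read from the data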
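System: Yeast eIF2B-epsilon R284H mutant carrying GCN4–beta-galactosidase fusion | Read-out basis: Percent inhibition, luminescence and growth | Compound: 25 µM single dose | Times: 16 h at 30 °C exposure | Measured by: Luminescence and A595 | Buffer or medium: YPD medium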
Yeast growth tox = yeast growth toxicity, wild-type and mutant, primary screen, cytotoxicity control for eIF2B function restoration project, wild-type and eIF2Bepsilon R284H mutant, A595. AID 685, 2007. growth inhibition, % at 25 µM (by protocol). hit rate 0.3% among 30,000. S. cerevisiae wild-type growth, A595 turbidity, 16 h;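 active = mutant and wild-type yeast strains alike exhibit over 30% growth inhibition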;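 note: 0% = untreated cell controls and 100% = YPD media blanks without cells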
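Schedule: 16 h growth with compound, 30 °C. System: yeast, wild-type or eIF2Bepsilon-R284H mutant. Doses: one dose, 25 µM compound[…]. Buffer or medium: YPD. Signal: turbidity measured as absorbance at 595 nm. Read-out basis: growth inhibition (%) versus cell controls and blanks.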
The depositor's hits bear a star. The list is not random: actives were taken first. Their share in the collection is about 1%.

Screening Cc1ccc2nc3sc(C(=O)N4CCOCC4)c(N)c3cc2c1 returned Yeast growth tox -4.
`Cc1cc(C(=O)Nc2nnc(C3CCCCC3)s2)no1` gave Yeast eIF2B 51* and Yeast growth tox -1.
For CC(C)CC(=O)Nc1ccccc1-c1nnn(CC(=O)N2CCc3ccccc3C2)n1 the results were Yeast eIF2B 2 and Yeast growth tox 18.
`COc1ccc(NC(=O)c2nc3nccc(C)n3n2)cn1` gave Yeast growth tox 3.
For O=C(NC1CCCC1)C(c1ccccc1)N(Cc1ccco1)C(=O)Cc1cccs1 (configuration not stated) the results were Yeast eIF2B 57* and Yeast growth tox 0.
For O=C(O)CSCCC(=O)Nc1ccc(F)cc1 the results were Yeast eIF2B 17 and Yeast growth tox 17.
Screening Cc1ccc(SCc2cc(=O)[nH]c(N3CCN(Cc4ccc5c(c4)OCO5)CC3)n2)cc1 returned Yeast eIF2B 60* and Yeast growth tox -17.
For COc1ccc(NC(=O)C(=O)NCCN2CCN(C(=O)c3cccs3)CC2)cc1 the results were Yeast eIF2B 52* and Yeast growth tox -23.
`Cc1cc(N2CCN(C(=O)c3ccco3)CC2)n2ncc(-c3ccccc3)c2n1` gave Yeast eIF2B 92 and Yeast growth tox 94*.
CCN(C(=O)COC(=O)c1[nH]c(C)c(C(C)=O)c1C)C1CCS(=O)(=O)C1 (configuration not stated) was read as Yeast eIF2B -3 and Yeast growth tox -4.
`Cc1cc(C)nc(N(C#N)CCOc2ccccc2)n1` gave Yeast eIF2B -17 and Yeast growth tox -8.
`COc1cccc(N(CC(=O)NCCSc2ccc(Cl)cc2)S(C)(=O)=O)c1` gave Yeast eIF2B 19 and Yeast growth tox 8.
`COc1ccccc1-n1nc(C(=O)Nc2ccc3c(c2)OCO3)c2ccccc2c1=O` gave Yeast eIF2B 50* and Yeast growth tox -13.
For Cc1ccc(S(=O)(=O)N[C@H](C(=O)N2CCC(C(=O)N3CCC[C@H]3C(=O)O)CC2)C(C)C)cc1 the results were Yeast eIF2B 29 and Yeast growth tox 2.
CN(c1ccccc1C(=O)Nc1cccc(Cl)c1Cl)S(C)(=O)=O was read as Yeast eIF2B 13 and Yeast growth tox 5.
For CC(=O)Nc1ccc(C(=O)N2CCN(C(=O)c3ccco3)CC2)cc1 the results were Yeast eIF2B 13 and Yeast growth tox -2.
Screening COc1ccc(Oc2nc3c(c(=O)n(C)c(=O)n3C)n2Cc2cccc(OC)c2)cc1 returned Yeast eIF2B 4 and Yeast growth tox -16.
For COC1(OC)N=C(NC(=O)Nc2ccccc2)C2(C#N)C(c3ccccc3)C12C#N (configuration not stated) the results were Yeast eIF2B -10 and Yeast growth tox 9.
Screening COc1cc2[nH]c(=S)n(C3CCCC3)c(=O)c2cc1OC returned Yeast eIF2B 3 and Yeast growth tox 32*.
For CCOc1ccc(-n2nc(C(=O)N3CCOCC3)c3ccccc3c2=O)cc1 the results were Yeast eIF2B 59* and Yeast growth tox -11.
`CCn1c(=O)cc(OCC(=O)N(C)C2CCCCC2)c2ccccc21` gave Yeast eIF2B 22 and Yeast growth tox 20.
For CCOC(=O)CC1=NC(=O)CS1 the results were Yeast eIF2B 64* and Yeast growth tox 3.
For COC(=O)c1cccc(NC(=O)c2ccc(S(=O)(=O)N3CCN(C)CC3)cc2)c1 the results were Yeast eIF2B 59* and Yeast growth tox 1.
For CC(C)(C)C(=O)C(Cc1ccccc1Cl)n1cncn1 (configuration not stated) the results were Yeast eIF2B 27 and Yeast growth tox 74*.
Screening COc1cccc(N2CCN(Cc3coc4c(Cl)cc(Cl)cc4c3=O)CC2)c1 returned Yeast eIF2B 21 and Yeast growth tox 12.
For COCC(=O)Nc1c(C(=O)Nc2ccccc2OC)oc2ccccc12 the results were Yeast eIF2B 10 and Yeast growth tox -17.
Screening CCN(CC)C(=O)CSCc1cnn(-c2ccccc2)c1-n1cccc1 returned Yeast growth tox 11.
`Cc1ccc(-c2nc(=S)c3c(n2CCN2CCOCC2)CC(C)(C)OC3)cc1` gave Yeast growth tox -12.
`Cc1ccc(-c2cc(-c3ccccc3Cl)[nH]n2)c(O)c1` gave Yeast eIF2B 30 and Yeast growth tox 64*.
For COc1ccc(S(=O)(=O)Nc2ccc(C)cc2)cc1OC the results were Yeast eIF2B 27 and Yeast growth tox -9.
`COc1ccc(S(=O)(=O)N2CCC(C(=O)N3CCc4ccccc4C3)CC2)cc1Cl` gave Yeast eIF2B 22 and Yeast growth tox 14.
For CC(=O)c1ccc(NC(=O)c2noc3c2CCCCC3)cc1 the results were Yeast eIF2B 69* and Yeast growth tox -9.
Screening Oc1ccc(Br)cc1-c1cc(-c2ccccc2)n[nH]1 returned Yeast eIF2B 28 and Yeast growth tox 80*.
For Cc1ccc(C(=O)N(c2c(C)n(C)n(-c3ccccc3)c2=O)C(C)C)cc1 the results were Yeast eIF2B 25 and Yeast growth tox 20.
O=C(N1CCOCC1)N(CCN1CCOCC1)Cc1cccc(Cl)c1 was read as Yeast eIF2B -6 and Yeast growth tox 23.
`CCOC(=O)c1cnc(SCC(=O)Nc2nc(C)c(C)s2)nc1N` gave Yeast eIF2B 14 and Yeast growth tox -2.
Screening CC1CCN(c2nc3c(c(=O)[nH]c(=O)n3C)n2CCSc2nc3ccccc3o2)CC1 returned Yeast eIF2B -20 and Yeast growth tox -24.
`CCC(C)NS(=O)(=O)c1ccc(S(=O)(=O)N(CC(=O)Nc2ccccc2)CC2CCCO2)cc1` (configuration not stated) gave Yeast growth tox 14.
Screening C=CCOC(=O)C1=C(C)Nc2nc3ccccc3n2C1c1ccncc1 (configuration not stated) returned Yeast eIF2B 63* and Yeast growth tox -18.
Screening CC1(C)Cc2noc(N)c2C(C)(C)N1O returned Yeast eIF2B -28 and Yeast growth tox 13.
`CN1CCc2nc(SCC(=O)Nc3ccc(Cl)cc3)c(C#N)cc2C1` gave Yeast eIF2B 62* and Yeast growth tox -14.
For COc1ccc(C2NC(=O)NC(C)=C2C(C)=O)cc1 (configuration not stated) the results were Yeast eIF2B 52* and Yeast growth tox 13.
Clc1ccc(-c2nn3c(-c4cccc(Cl)c4)nnc3s2)cc1 was read as Yeast eIF2B 3 and Yeast growth tox -36.
For CCn1c(NCc2cccc(OC)c2OC)nc2ccccc21 the results were Yeast eIF2B 18 and Yeast growth tox 5.
For Cc1c(C(N)=O)sc2nc(-c3ccccc3)cn12 the results were Yeast eIF2B 17 and Yeast growth tox 7.
Screening CCNC(=O)NC(=O)C(C)Sc1ccc2c(c1)OCCO2 (configuration not stated) returned Yeast growth tox 5.
For COc1ccc(N(C(=O)c2ccc(F)cc2)C2=CC3CCC(C2)N3C)cc1 (configuration not stated) the results were Yeast eIF2B 8 and Yeast growth tox 19.
